Where no end group is shown, it is not given here.
Experiments:
human islets [1] = assay: 15N2-arginine tracer study in human islets; assay type: cell-based; conditions: 15N2(guanidino)-L-arginine 72 h, cytokines 24 h, n=4 donors
Method in brief: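 Human islets (150 in 2 ml) incubated 72 h with 15N2(guanidino)-L-arginine at 200 mg/L in RPMI with 5.5 mM glucose and 5% human A/B serum. Cytokine mix: TNF-α 10 ng/ml, IL-1β 10 ng/ml, IFNγ 100 ng/ml. Mass isotopomer distributions were corrected for natural abundance, normalized to tracer uptake, and expressed relative to PBS control set to 1.0.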

GK = conditions: cited from earlier work
[2] = test system: β-cells in human islet grafts; assay: β-cell death in human islet grafts; assay type: in vivo; conditions: donor islets pre-treated before transplantation; grafts excised day 2
Method in brief: (§1)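 Donor islets were pre-treated overnight at 37 °C with vehicle (1% DMSO), 5 µM compound, or 5 µM plus 1 mM PAA. Medium was RPMI uptake medium with 11 mM glucose, 10% serum and 0.1% Tween 80 (pH 6.0). Islets were washed and held 24 h in fresh media. Male NOD-SCID mice (10–12 wk) received single i.p. STZ 200 mg/kg. 500 islets went under the kidney capsule 24–48 h after blood glucose ≥300 mg/dl.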

human islets [3] = assay: Viability of human islets; assay type: cell-based
Method in brief: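 Human islets were cultured in PIM(S) with 5% human A/B serum and infected for PC knockdown 24 h before treatment, 72 h in total. Medium carried 1 mM argininosuccinate; cytokines were TNF-α 10, IL-1β 10 and IFNγ 100 ng/ml. AnnexinV/7AAD flow cytometry was run 48 h after cytokines. Positive cells lay ≥2 s.d. outside unstained sample means.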

diabetic NOD-SCID mice = assay type: in vivo, mouse; conditions: 500 pre-treated human islets in diabetic NOD-SCID mice, up to 53 days
Method in brief: as §1

human islets [4] = assay: Steady state urea quantification by GC-MS, human islets; assay type: cell-based
GLS = GLS activity readout; assay type: cell-based; conditions: islets, readout of GLS activity, n=2 human donors
human islets [5] = assay: NO levels by flow cytometry; assay type: cell-based
Method in brief: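 Islets were held 72 h in 33 mM versus 5.8 mM glucose. NO was read 24 h after cytokine treatment. For each replicate, 50 islets were dispersed in accutase at 37 °C, rinsed in PBS, and stained with DAF-FM 30 min at 37 °C. Mean FITC intensity by flow cytometry was normalized to PBS control set to 1.0.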

[6] = biological target: T1, recombinant human glucokinase (GK, hexokinase IV) (human, UniProt P35557 1-465); assay: ITC
T1 sequence (looked up): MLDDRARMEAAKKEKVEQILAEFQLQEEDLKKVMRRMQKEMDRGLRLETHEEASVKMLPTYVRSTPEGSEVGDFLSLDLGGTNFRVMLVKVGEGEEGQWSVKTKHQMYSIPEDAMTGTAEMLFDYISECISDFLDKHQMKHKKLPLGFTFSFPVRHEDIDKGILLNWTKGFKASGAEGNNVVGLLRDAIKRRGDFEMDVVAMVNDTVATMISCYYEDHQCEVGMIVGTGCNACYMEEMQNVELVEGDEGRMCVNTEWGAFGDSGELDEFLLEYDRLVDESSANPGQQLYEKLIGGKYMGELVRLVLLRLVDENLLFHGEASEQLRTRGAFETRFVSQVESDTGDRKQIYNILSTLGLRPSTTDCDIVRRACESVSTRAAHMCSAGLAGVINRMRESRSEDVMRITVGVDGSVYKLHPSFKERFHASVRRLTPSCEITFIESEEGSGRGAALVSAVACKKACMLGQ

[7] = PC-depleted human islets, cytokines, AS 1 mM, n=4 experiments, 2 donors
[8] = human islets, inflammatory cytokines, AS 1 mM, n=3 donors

## CS(=O)(=O)c1ccc([C@@H](CC2CCCC2)C(=O)Nc2nccs2)cc1 [RO0281675]
Human islets [1]
  15N2 enrichment in urea (M+2) / ureagenesis: ureagenesis was not altered
GK
  effect on GK affinity for glucose, allosteric activation: significantly augments the enzyme’s affinity for glucose
[2]
  β-cell death in islet grafts: ineffective
Human islets [3]; human islets, TNF-α, IL-1β and IFNγ 48 h, n=6 donors (Fig. 1c)
  viability / protection from cytokine-induced death: does not protect human islets from cytokine-induced death
Diabetic NOD-SCID mice
  hyperglycemia reversal (blood glucose): ineffective

## O=C(Cc1ccccc1)Nc1nnc(CCSCCc2nnc(NC(=O)Cc3ccccc3)s2)s1 [BPTES, Bis-2-(5-phenylacetamido-1,3,4-thiadiazol-2-yl)ethyl sulfide]
Human islets [4]; islets, n=2 human donors
  urea levels with BPTES: does not affect islet urea levels
GLS
  glutamate/glutamine (glu/gln) ratio: reduce the ratio of glutamate/glutamine

## NC(=NCCC[C@H](N)C(=O)O)N[C@@H](CC(=O)O)C(=O)O [AS, argininosuccinic acid]
Human islets [4]; [7]
  urea levels with argininosuccinate, PC knockdown: rescues urea levels
Human islets [4]; human islets, 10–200 µM AS
  urea levels, AS dose response: had no effect on urea levels
Human islets [4]; [8]
  urea levels with argininosuccinate: sufficient to increase urea levels
Human islets [3]; [7]
  viability with argininosuccinate, PC knockdown: protects against inflammation toxicity
Human islets [3]; [8]
  viability with argininosuccinate: rescue the viability of human islets undergoing inflammation

## OC[C@H]1OC(O)[C@H](O)[C@@H](O)[C@@H]1O (some centres unmarked) [glucose]
Human islets [4]; human islets, 33 mM glucose 72 h vs 5.8 mM glucose
  urea levels, glucotoxicity: reduces urea
Human islets [5]; 33 mM glucose 72 h vs 5.8 mM glucose
  NO levels, glucotoxicity: enhances NO levels

## COC[C@H](C)Oc1cc(O[C@@H](C)Cc2ccccc2)cc(C(=O)Nc2ccc(C(=O)O)cn2)c1 [GKA50]
Human islets [4]; human islets, inflammatory cytokines 24 h
  urea levels: These differences were further recapitulated with a second, structurally distinct allosteric GKA
Human islets [5]; inflammatory cytokines 24 h, DAF-FM
  NO levels: These differences were further recapitulated with a second, structurally distinct allosteric GKA

## NLWAAQRYGRELRRMDDEFVDSFKK (staple (positions not given here); not fully specified) [BAD BH3 SAHBA SD (hydrocarbon stapled peptide modeled after the phospho-BAD BH3 helix)]
[6]
  stoichiometry N: 1
